Laboratory results: paper PMC9321596 (Chemmedchem, 2022)
Each block holds one molecule with its values, some of them ahead of it. Square brackets hold non-standard residues; d marks the D form. Peptide text beside a SMILES is read from it. * marks the point of attachment. Cbz = O=C(OCc1ccccc1)*; βAla = NCCC(=O)O

Columns and labels:
[1] = target: NIMA interacting protein 1 (Pin1) (human) (UniProt Q13526); assay: Corning Epic label-free optical biosensor
[2] = target: parvulin-14 (Par14), also known as Pin4 (human) (UniProt Q9Y237); assay: Corning Epic label-free optical biosensor
Sequence of parvulin-14 (Par14), also known as Pin4 (human) (Q9Y237 whole entry): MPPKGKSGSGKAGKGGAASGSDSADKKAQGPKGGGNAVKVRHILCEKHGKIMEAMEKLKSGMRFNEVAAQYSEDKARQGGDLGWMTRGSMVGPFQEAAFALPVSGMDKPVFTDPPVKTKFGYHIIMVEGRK

HCT116 cells [3] = assay: MTT anti-proliferative assay, HCT116; assay type: cell-based, human; details: 10 μM, 24 h
Outline: (§1)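 MTT viability. A549, HCT116, MCF7 and AC16 were grown in DMEM; LNCaP in RPMI 1640. Both media had 10% FBS, penicillin/streptomycin, amphotericin-B and 2 mM L-glutamine. Cells seeded at 3×10⁴/well, treated in triplicate at 10 µM for 24 and 48 h. MTT 0.5 mg/mL for 3 h, formazan dissolved in DMSO, absorbance read at 570 nm. Expressed as % of untreated control, mean ± S.D. of three independent experiments.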

[4] = tested on: cancer cell lines (A549, HCT116, MCF7, LNCaP); assay: MTT anti-proliferative assay, R8 peptides, cancer cell lines; assay type: cell-based, human; details: 10 μM, after 24 h, effect persisted up to 48 h; all cancer cells tested
Outline: as §1

HCT116 cells [5] = assay: Cell cycle analysis by flow cytometry; assay type: cell-based, human; details: 10 μM, 48 h
Outline: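 HCT116 cells plated at 2×10⁵ cells/mL in triplicate and treated at 10 µM for 48 h. Harvested in PBS, spun at 1200 rpm for 5 min, then resuspended in hypotonic buffer (1×PBS, 0.1% sodium citrate, 0.1% NP-40, RNase A, […]). Held 30 min at RT in the dark, then run on flow cytometry with SSC-A/FSC-A gating and PI-A intensity.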

AC16 non-tumor cells = assay: MTT anti-proliferative assay, R8 peptides, AC16; assay type: cell-based, human; details: 10 μM, 24 h and 48 h
Outline: as §1

[6] = target: recombinant human 6His-tagged-Pin1 (Homo sapiens, UniProt Q13526); assay: Direct-binding assay
Sequence of recombinant human 6His-tagged-Pin1 (Q13526 whole entry): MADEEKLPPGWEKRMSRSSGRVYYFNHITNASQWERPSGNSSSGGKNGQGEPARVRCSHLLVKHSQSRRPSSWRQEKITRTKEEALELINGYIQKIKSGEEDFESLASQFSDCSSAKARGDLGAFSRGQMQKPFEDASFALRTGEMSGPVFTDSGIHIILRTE
Outline: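 Label-free optical biosensor assay. His6-Pin1 was expressed in E. coli BL21(DE3), purified, and immobilised at 150 µg/mL in 20 mM sodium acetate pH 5.5 overnight at 4 °C. Equilibrated 4 h in PBS, 0.5% DMSO, pH 7.4, then baseline read. Peptides were serially diluted to twelve concentrations from 500 µM final and read over 1 h. KD came from last-baseline-to-maximum signal, mean ± S.D. of three independent experiments.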

[7] = target: recombinant human 6His-tagged-Pin4 (Homo sapiens, UniProt Q9Y237); assay: Direct-binding assay
Sequence of recombinant human 6His-tagged-Pin4 (Q9Y237 whole entry): as the sequence (Q9Y237 whole entry) above

Sequence of NIMA interacting protein 1 (Pin1) (human) (Q13526 whole entry): as the sequence (Q13526 whole entry) above

Kd [1]: 70.2 µM
Kd [2]: 28.2 µM
Molecule: Methyl N2-(acetyl-L-alanyl)-N6-((benzyloxy)carbonyl)-L-lysyl-L-prolyl-L-phenylalaninate (5 i) (peptide)

Molecule: COC(=O)[C@H](Cc1ccccc1)NC(=O)[C@@H]1CCCN1C(=O)[C@H](Cc1c[nH]cn1)NC(=O)[C@H](C)NC(=O)CCNC(=O)[C@H](CCCNC(=N)N)NC(=O)[C@H](CCCNC(=N)N)NC(=O)[C@H](CCCNC(=N)N)NC(=O)[C@H](CCCNC(=N)N)NC(=O)[C@H](CCCNC(=N)N)NC(=O)[C@H](CCCNC(=N)N)NC(=O)[C@H](CCCNC(=N)N)NC(=O)[C@@H](N)CCCNC(=N)N [R8–5 k] (H-RRRRRRRR[βAla]AHPF-OMe; N-terminus assumed)
reduction of cell proliferation (HCT116 cells [3]): ~60%
reduction of cell proliferation [4]: 50–60%
cells within G1 phase (HCT116 cells [5]): 61.2%
anti-proliferative activity (AC16 non-tumor cells): less than 20%

Kd [1]: 53.6 µM
Molecule: Methyl N2-(acetyl-L-alanyl)-Nω-((4-methoxy-2,3,6-trimethylphenyl)sulfonyl)-L-arginyl-L-prolyl-L-phenylalaninate (5 c) (peptide)

binding to Pin1 (in words) [6]: abrogates the interaction
Molecule: Methyl acetyl‐L‐alanyl‐L‐lysyl‐D‐prolyl‐L‐phenylalaninate [5 p]

Kd [1]: 22.4 µM
Molecule: Methyl acetyl-L-alanyl-L-lysyl-L-prolyl-L-phenylalaninate (5 j) (peptide)

binding to Pin1 (in words) [6]: very little or no binding affinity
Molecule: COC(=O)[C@H](Cc1ccccc1)NC(=O)[C@@H]1CCCN1C(=O)[C@H](CCCNC(=N)NS(=O)(=O)c1c(C)cc(OC)c(C)c1C)NC(=O)[C@H](C)NC(C)=O [5 c, Methyl N^2‐(acetyl‐L‐alanyl)‐N^ω‐((4‐methoxy‐2,3,6‐trimethylphenyl)sulfonyl)‐L‐arginyl‐L‐prolyl‐L‐phenylalaninate]

binding to Pin1 (in words) [6]: very little or no binding affinity
Molecule: Methyl N‐(acetyl‐L‐alanyl)‐O‐benzyl‐L‐seryl‐L‐prolyl‐L‐phenylalaninate [5 g]

binding to Pin4 (in words) [7]: micromolar range
binding to Pin1 (in words) [6]: very little or no binding affinity
Molecule: tert‐Butyl (S)‐4‐((S)‐2‐acetamidopropanamido)‐5‐((S)‐2‐(((R)‐1‐methoxy‐1‐oxo‐3‐phenylpropan‐2‐yl)carbamoyl)pyrrolidin‐1‐yl)‐5‐oxopentanoate [5 e]

binding to Pin1 (in words) [6]: does not reach saturation
Molecule: COC(=O)[C@H](Cc1ccccc1)NC(=O)[C@@H]1CCCN1C(=O)[C@H](CCCCNC(=O)OCc1ccccc1)NC(=O)[C@H](C)NC(=O)CCNC(=O)[C@H](CCCNC(=N)N)NC(=O)[C@H](CCCNC(=N)N)NC(=O)[C@H](CCCNC(=N)N)NC(=O)[C@H](CCCNC(=N)N)NC(=O)[C@H](CCCNC(=N)N)NC(=O)[C@H](CCCNC(=N)N)NC(=O)[C@H](CCCNC(=N)N)NC(=O)[C@@H](N)CCCNC(=N)N [R8–5 i] (H-RRRRRRRR[βAla]AK(Cbz)PF-OMe; N-terminus assumed)
reduction of cell proliferation (HCT116 cells [3]): ~60%
reduction of cell proliferation [4]: 50–60%
cells within G1 phase (HCT116 cells [5]): 66.4%
anti-proliferative activity (AC16 non-tumor cells): less than 20%

Kd [1]: 4.5 µM
B1: Methyl acetyl-L-alanyl-L-seryl-L-prolyl-L-phenylalaninate (5 h) (peptide)
peptide: Ac-ASPF-OMe
SMILES: COC(=O)[C@H](Cc1ccccc1)NC(=O)[C@@H]1CCCN1C(=O)[C@H](CO)NC(=O)[C@H](C)NC(C)=O

Kd [1]: 6.09 µM
Molecule: Ac-AGPF-OMe (SMILES COC(=O)[C@H](Cc1ccccc1)NC(=O)[C@@H]1CCCN1C(=O)CNC(=O)[C@H](C)NC(C)=O) [Methyl acetyl-L-alanylglycyl-L-prolyl-L-phenylalaninate (5 a)]

Kd [1]: 6.11 µM
B2: Methyl acetyl-L-alanyl-L-valyl-L-prolyl-L-phenylalaninate (5 b) (peptide)
peptide: Ac-AVPF-OMe
SMILES: COC(=O)[C@H](Cc1ccccc1)NC(=O)[C@@H]1CCCN1C(=O)[C@@H](NC(=O)[C@H](C)NC(C)=O)C(C)C

Kd [1]: 30.5 µM
Molecule: Ac-ARPF-OMe [Methyl acetyl-L-alanyl-L-arginyl-L-prolyl-L-phenylalaninate (5 d)]

Kd [2]: 5.7 µM
B3: Methyl acetyl-L-alanyl-L-histidyl-L-prolyl-L-phenylalaninate (5 k) (peptide)
peptide: Ac-AHPF-OMe
SMILES: COC(=O)[C@H](Cc1ccccc1)NC(=O)[C@@H]1CCCN1C(=O)[C@H](Cc1c[nH]cn1)NC(=O)[C@H](C)NC(C)=O

Kd [1]: 14.1 µM
B4: Methyl acetyl-L-alanyl-L-methionyl-L-prolyl-L-phenylalaninate (5 l) (peptide)
peptide: Ac-AMPF-OMe
SMILES: COC(=O)[C@H](Cc1ccccc1)NC(=O)[C@@H]1CCCN1C(=O)[C@H](CCSC)NC(=O)[C@H](C)NC(C)=O

Kd [1]: 62.5 µM
B5: Methyl acetyl-L-alanyl-L-glutaminyl-L-prolyl-L-phenylalaninate (5 m) (peptide)
peptide: Ac-AQPF-OMe
SMILES: COC(=O)[C@H](Cc1ccccc1)NC(=O)[C@@H]1CCCN1C(=O)[C@H](CCC(N)=O)NC(=O)[C@H](C)NC(C)=O

Kd [2]: 18.6 µM
Molecule: Ac-[dA]EPF-OMe
